{
  "source": "ChEMBL document CHEMBL1140082",
  "about": "“Design, synthesis, and biological evaluation of potent c-Met inhibitors” (J Med Chem, 2008)",
  "key": {"[1]": {"target": "Hepatocyte growth factor receptor (Homo sapiens, UniProt P08581)", "experiment": "Inhibition of cMet by HTRF assay"}, "Aurora kinase A": {"target": "T1, Aurora kinase A (Homo sapiens, UniProt O14965)", "T1 sequence (O14965 whole entry)": "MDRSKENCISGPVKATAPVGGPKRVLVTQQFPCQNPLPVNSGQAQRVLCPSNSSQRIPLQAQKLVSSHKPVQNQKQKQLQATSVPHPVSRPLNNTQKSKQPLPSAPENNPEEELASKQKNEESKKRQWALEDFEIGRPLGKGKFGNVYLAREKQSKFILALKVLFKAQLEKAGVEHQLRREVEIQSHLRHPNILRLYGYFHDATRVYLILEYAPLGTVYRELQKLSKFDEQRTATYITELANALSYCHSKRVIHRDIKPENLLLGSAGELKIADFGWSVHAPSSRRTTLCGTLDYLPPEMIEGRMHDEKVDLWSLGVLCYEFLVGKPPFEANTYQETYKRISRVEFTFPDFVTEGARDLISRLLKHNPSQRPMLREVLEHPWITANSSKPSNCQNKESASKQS", "experiment": "Inhibition of Aurora2"}, "[2]": {"target": "Tyrosine-protein kinase Lck (Homo sapiens, UniProt P06239)", "experiment": "Inhibition of LCK"}, "[3]": {"experiment": "Inhibition of P38 kinase"}, "[4]": {"target": "Ribosomal protein S6 kinase beta-1 (Homo sapiens, UniProt P23443)", "experiment": "Inhibition of P70S6"}, "[5]": {"experiment": "Inhibition of IGFR"}, "[6]": {"experiment": "Bioavailability in iv dosed rat", "format": "ADME, organism-based", "details": "in vivo"}, "[7]": {"target": "T2, Tyrosine-protein kinase JAK3 (Homo sapiens, UniProt P52333)", "T2 sequence (P52333 whole entry)": "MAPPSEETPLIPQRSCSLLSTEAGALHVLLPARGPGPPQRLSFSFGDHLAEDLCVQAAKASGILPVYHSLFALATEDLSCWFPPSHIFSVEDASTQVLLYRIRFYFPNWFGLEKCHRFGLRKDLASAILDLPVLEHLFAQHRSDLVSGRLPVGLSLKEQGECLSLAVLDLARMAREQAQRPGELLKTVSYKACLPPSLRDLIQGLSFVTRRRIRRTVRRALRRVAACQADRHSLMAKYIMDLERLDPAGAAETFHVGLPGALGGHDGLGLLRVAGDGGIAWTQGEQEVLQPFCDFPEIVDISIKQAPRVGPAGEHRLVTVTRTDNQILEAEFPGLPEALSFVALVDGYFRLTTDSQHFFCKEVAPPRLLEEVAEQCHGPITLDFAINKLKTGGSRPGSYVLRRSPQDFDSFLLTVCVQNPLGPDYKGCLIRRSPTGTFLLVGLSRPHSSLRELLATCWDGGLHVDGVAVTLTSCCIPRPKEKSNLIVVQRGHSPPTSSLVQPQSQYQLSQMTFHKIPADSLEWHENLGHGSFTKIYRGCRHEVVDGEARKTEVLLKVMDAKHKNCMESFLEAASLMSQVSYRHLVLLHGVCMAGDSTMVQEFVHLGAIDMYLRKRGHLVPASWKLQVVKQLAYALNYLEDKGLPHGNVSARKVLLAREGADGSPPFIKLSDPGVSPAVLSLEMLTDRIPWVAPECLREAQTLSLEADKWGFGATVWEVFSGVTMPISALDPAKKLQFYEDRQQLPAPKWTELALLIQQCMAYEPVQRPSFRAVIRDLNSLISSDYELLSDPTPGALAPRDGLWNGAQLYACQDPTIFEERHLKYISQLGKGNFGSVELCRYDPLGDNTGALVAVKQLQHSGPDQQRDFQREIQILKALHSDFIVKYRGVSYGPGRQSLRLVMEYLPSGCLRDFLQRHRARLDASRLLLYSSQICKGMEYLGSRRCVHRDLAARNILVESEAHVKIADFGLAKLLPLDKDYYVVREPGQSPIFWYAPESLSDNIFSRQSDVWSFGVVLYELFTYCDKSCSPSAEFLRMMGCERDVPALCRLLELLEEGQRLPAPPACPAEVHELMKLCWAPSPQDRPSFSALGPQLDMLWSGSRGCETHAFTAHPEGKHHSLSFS", "experiment": "Inhibition of JAK3"}, "[8]": {"target": "Tyrosine-protein kinase ZAP-70 (Homo sapiens, UniProt P43403)", "experiment": "Inhibition of ZAP70"}, "[9]": {"target": "Tyrosine-protein kinase BTK (Homo sapiens, UniProt Q06187)", "experiment": "Inhibition of BTK"}, "[10]": {"target": "RAC-alpha serine/threonine-protein kinase (Homo sapiens, UniProt P31749)", "experiment": "Inhibition of PKBalpha"}, "[11]": {"target": "Mitogen-activated protein kinase 3 (Homo sapiens, UniProt P27361)", "experiment": "Inhibition of ERK1"}, "[12]": {"target": "Hepatocyte growth factor receptor c-Met (Mus musculus) (UniProt P16056)", "experiment": "Inhibition of human recombinant HGF-mediated cMet phosphorylation in mouse CT26 cells"}, "[13]": {"target": "Vascular endothelial growth factor receptor 2 (Homo sapiens, UniProt P35968)", "experiment": "Inhibition of phosphorylated KDR by HTRF assay", "summary_of_the_method": "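HTRF assay against KDR kinase with 10-point serial dilution. ATP at two-thirds of the experimentally determined Km (Eadie-Hofstee and Lineweaver-Burke). Ki derived from the IC50.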"}, "[14]": {"experiment": "Inhibition of FGFRK"}, "[15]": {"target": "cAMP-dependent protein kinase catalytic subunit alpha (Homo sapiens, UniProt P17612)", "experiment": "Inhibition of PKAalpha"}, "[16]": {"target": "Vascular endothelial growth factor receptor 3 (Homo sapiens, UniProt P35916)", "experiment": "Inhibition of Flt4 kinase"}, "[17]": {"target": "Mitogen-activated protein kinase 9 (Homo sapiens, UniProt P45984)", "experiment": "Inhibition of JNK2"}, "Mus musculus": {"test_system": "Mus musculus", "experiment": "Inhibition of human recombinant HGF-induced cMet phosphorylation in po or ip dosed BALB/c mouse liver after 2 hrs"}, "[18]": {"target": "Vascular endothelial growth factor receptor 1 (Homo sapiens, UniProt P17948)", "experiment": "Inhibition of Flt1 kinase"}, "[19]": {"target": "Tyrosine-protein kinase JAK2 (Homo sapiens, UniProt O60674)", "experiment": "Inhibition of JAK2"}, "[20]": {"experiment": "Volume of distribution in iv dosed rat", "format": "ADME, organism-based", "details": "in vivo"}, "[21]": {"target": "Ribosomal protein S6 kinase alpha-5 (Homo sapiens, UniProt O75582)", "experiment": "Inhibition of MSK1"}, "[22]": {"experiment": "Half life in iv dosed rat", "format": "ADME, organism-based", "details": "in vivo"}, "Angiopoietin-1 receptor": {"target": "Angiopoietin-1 receptor (Homo sapiens, UniProt Q02763)", "experiment": "Inhibition of Tie2 kinase"}, "[23]": {"experiment": "Clearance in iv dosed rat", "format": "ADME, organism-based", "details": "in vivo"}, "[24]": {"target": "Macrophage-stimulating protein receptor (Homo sapiens, UniProt Q04912)", "experiment": "Inhibition of phosphorylated RON"}, "[25]": {"target": "Fibroblast growth factor receptor 2 (Homo sapiens, UniProt P21802)", "experiment": "Inhibition of FGFRK2"}},
  "data": [
    {"smiles": "COc1cc2nccc(Oc3ccc(-c4cnc(C(N)c5ccccc5)n(C)c4=O)cc3F)c2cc1OC", "note": "(centres undefined)", "values": [
      {"measurement": "Ki", "setting": "[1]", "value": 72, "unit": "nM"}
    ]},
    {"smiles": "COc1cc2nccc(Oc3ccc(-c4cnc(Nc5cccc(F)c5)n(C)c4=O)cc3F)c2cc1OC", "values": [
      {"measurement": "Ki", "setting": "[1]", "value": 38, "unit": "nM"}
    ]},
    {"smiles": "COc1cc2c(Oc3ccc(-c4cnc(Nc5ccc(F)cc5)n(C)c4=O)cc3F)ccnc2cc1OCCCN1CCOCC1", "values": [
      {"measurement": "IC50", "setting": "Aurora kinase A", "value": "> 200", "unit": "nM"},
      {"measurement": "IC50", "setting": "[2]", "value": "< 4", "unit": "nM"},
      {"measurement": "IC50", "setting": "[3]", "value": 3600, "unit": "nM"},
      {"measurement": "IC50", "setting": "[4]", "value": 5700, "unit": "nM"},
      {"measurement": "Ki", "setting": "[5]", "value": 22, "unit": "nM"},
      {"measurement": "bioavailability", "setting": "[6]", "value": 34, "unit": "%"},
      {"measurement": "IC50", "setting": "[7]", "value": "> 1000", "unit": "nM"},
      {"measurement": "IC50", "setting": "[8]", "value": "> 8300", "unit": "nM"},
      {"measurement": "IC50", "setting": "[9]", "value": 27, "unit": "nM"},
      {"measurement": "IC50", "setting": "[10]", "value": "> 100000", "unit": "nM"},
      {"measurement": "IC50", "setting": "[11]", "value": "> 100000", "unit": "nM"},
      {"measurement": "IC50", "setting": "[12]", "value": 82, "unit": "nM"},
      {"measurement": "Ki", "setting": "[13]", "value": 139, "unit": "nM"},
      {"measurement": "IC50", "setting": "[14]", "value": "> 25000", "unit": "nM"},
      {"measurement": "IC50", "setting": "[15]", "value": "> 100000", "unit": "nM"},
      {"measurement": "IC50", "setting": "[16]", "value": 5, "unit": "nM"},
      {"measurement": "IC50", "setting": "[17]", "value": "> 100000", "unit": "nM"},
      {"measurement": "ED90", "setting": "Mus musculus", "value": 30, "unit": "mg/kg"},
      {"measurement": "IC50", "setting": "[18]", "value": 45, "unit": "nM"},
      {"measurement": "IC50", "setting": "[19]", "value": 3400, "unit": "nM"},
      {"measurement": "Vd", "setting": "[20]", "value": 3.4, "unit": "L/kg"},
      {"measurement": "IC50", "setting": "[21]", "value": "> 100000", "unit": "nM"},
      {"measurement": "half-life", "setting": "[22]", "value": 2.4, "unit": "h"},
      {"measurement": "Ki", "setting": "[1]", "value": 4.9, "unit": "nM"},
      {"measurement": "IC50", "setting": "Angiopoietin-1 receptor", "value": 26, "unit": "nM"},
      {"measurement": "clearance", "setting": "[23]", "value": 9.33, "unit": "mL/min/kg"},
      {"measurement": "Ki", "setting": "[24]", "value": 28, "unit": "nM"},
      {"measurement": "IC50", "setting": "[25]", "value": 140, "unit": "nM"}
    ]},
    {"smiles": "COc1cc2nccc(Oc3ccc(-c4cnc(Cc5ccccc5)n(C)c4=O)cc3F)c2cc1OC", "values": [
      {"measurement": "Ki", "setting": "[5]", "value": 1030, "unit": "nM"},
      {"measurement": "Ki", "setting": "[13]", "value": "> 1300", "unit": "nM"}
    ]},
    {"smiles": "COc1cc2c(Oc3ccc(-c4cnc(Cc5ccccc5)n(C)c4=O)cc3F)ccnc2cc1OCCCN1CCN(C)CC1", "values": [
      {"measurement": "Ki", "setting": "[1]", "value": 9.2, "unit": "nM"}
    ]},
    {"smiles": "COc1cc2nccc(Oc3ccc(-c4cnc(Nc5ccc(F)cc5)n(C)c4=O)cc3F)c2cc1OC", "values": [
      {"measurement": "Ki", "setting": "[5]", "value": 70, "unit": "nM"},
      {"measurement": "Ki", "setting": "[13]", "value": 382, "unit": "nM"}
    ]},
    {"smiles": "COc1cc2c(Oc3ccc(-c4cnc(Cc5ccc(F)cc5)n(C)c4=O)cc3F)ccnc2cc1OCCCN1CCOCC1", "values": [
      {"measurement": "Ki", "setting": "[5]", "value": 860, "unit": "nM"},
      {"measurement": "IC50", "setting": "[12]", "value": 196, "unit": "nM"},
      {"measurement": "Ki", "setting": "[13]", "value": "> 3000", "unit": "nM"},
      {"measurement": "Ki", "setting": "[1]", "value": 17, "unit": "nM"}
    ]}
  ]
}
